In ChEMBL document CHEMBL4308838, “Subtle Modifications to the Indole-2-carboxamide Motif of the Negative Allosteric Modulator N-(( trans)-4-(2-(7-Cyano-3,4-dihydroisoquinolin-2(1 H)-yl)ethyl)cyclohexyl)-1 H-indole-2-carboxamide (SB269652) Yield Dramatic Changes in Pharmacological Activity at the Dopamine D2 Receptor” (J Med Chem, 2018):

Legend:
Type in all cases: cell-based
[1] = target: D(2) dopamine receptor (Homo sapiens) (UniProt P14416); experiment: Negative allosteric modulation of human D2LR expressed in Flp-In-CHO cells assessed as inhibition of dopamine-indued ERK1/2 phosphorylation by measuring negative co-operativity factor preincubated for 30 mins followed by dopamine addition and measured after 5 mins by AlphaScreen assay
Sequence of D(2) dopamine receptor (Homo sapiens) (P14416 whole entry, canonical isoform): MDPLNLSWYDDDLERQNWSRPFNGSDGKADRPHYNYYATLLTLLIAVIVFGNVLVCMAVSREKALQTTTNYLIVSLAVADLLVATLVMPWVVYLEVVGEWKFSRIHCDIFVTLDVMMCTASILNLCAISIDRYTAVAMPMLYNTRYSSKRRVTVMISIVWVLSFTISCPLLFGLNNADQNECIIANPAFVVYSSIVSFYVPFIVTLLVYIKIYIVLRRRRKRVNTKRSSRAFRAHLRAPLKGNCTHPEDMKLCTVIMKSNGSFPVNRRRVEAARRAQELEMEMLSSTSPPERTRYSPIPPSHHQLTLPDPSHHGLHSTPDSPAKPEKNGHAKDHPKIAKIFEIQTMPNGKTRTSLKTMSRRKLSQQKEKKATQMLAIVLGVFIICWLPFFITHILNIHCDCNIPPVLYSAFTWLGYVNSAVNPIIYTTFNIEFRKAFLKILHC
Summary of the method: (§1)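 pERK1/2 signalling through the long D2 isoform (D2LR) expressed in FlpIn CHO cells. Test ligands were measured against increasing dopamine concentrations. Curves were fitted with an operational model of allosterism (functional affinity KB, cooperativity α, efficacy modulation β, net αβ) and with a Gaddum-Schild model (KB, Schild slope). The better fit was chosen by F-test. Mean ± SEM of three experiments run in duplicate.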

[2] = target: D(2) dopamine receptor (Homo sapiens) (UniProt P14416); experiment: Negative allosteric modulation of human D2LR expressed in Flp-In-CHO cells assessed as inhibition of dopamine-indued ERK1/2 phosphorylation preincubated for 30 mins followed by dopamine addition and measured after 5 mins by AlphaScreen assay; summary of the method: as §1
[3] = target: D(2) dopamine receptor (Homo sapiens) (UniProt P14416); experiment: Negative allosteric modulation of human D2LR expressed in Flp-In-CHO cells assessed as inhibition of dopamine-indued ERK1/2 phosphorylation preincubated for 30 mins followed by dopamine addition and measured after 5 mins by AlphaScreen assay relative to control; summary of the method: as §1
[4] = target: D(2) dopamine receptor (Homo sapiens) (UniProt P14416); experiment: (§2) Negative allosteric modulation of human D2LR expressed in Flp-In-CHO cells assessed as inhibition of dopamine-indued ERK1/2 phosphorylation by measuring effect on dopamine efficacy preincubated for 30 mins followed by dopamine addition and measured after 5 mins by AlphaScreen assay; summary of the method: as §1
[5] = target: D(2) dopamine receptor (Homo sapiens) (UniProt P14416); experiment: as §2, with “assay relative to control” for “assay”; summary of the method: as §1
[6] = target: D(2) dopamine receptor (Homo sapiens) (UniProt P14416); experiment: Negative allosteric modulation of human D2LR expressed in Flp-In-CHO cells assessed as inhibition of dopamine-indued ERK1/2 phosphorylation by measuring co-operativity factor preincubated for 30 mins followed by dopamine addition and measured after 5 mins by AlphaScreen assay; summary of the method: as §1
[7] = target: D(2) dopamine receptor (Homo sapiens) (UniProt P14416); experiment: Negative allosteric modulation of human D2LR expressed in Flp-In-CHO cells assessed as inhibition of dopamine-indued ERK1/2 phosphorylation by measuring co-operativity factor preincubated for 30 mins followed by dopamine addition and measured after 5 mins by AlphaScreen assay relative to control; summary of the method: as §1

Compound | Activity [1] | log(activity) [1] | Kb [2] [nM] | pKb [2] | fold change (FC) [3] | Activity [4] | log(activity) [4] | fold change (FC) [5] | Activity [6] | log(activity) [6] | fold change (FC) [7]
N#Cc1ccc2c(c1)CN(CC[C@H]1CC[C@H](NC(=O)c3c[nH]c4ccncc34)CC1)CC2 |  |  | 3.5 | 8.46 |  |  |  |  |  |  | 
N#Cc1ccc2c(c1)CN(CC[C@H]1CC[C@H](NC(=O)c3cc4sccc4[nH]3)CC1)CC2 |  |  | 87 | 7.06 |  |  |  |  |  |  | 
COc1ccc2cc(C(=O)N[C@H]3CC[C@H](CCN4CCc5ccc(C#N)cc5C4)CC3)[nH]c2c1 |  |  | 25 | 7.6 |  |  |  |  |  |  | 
N#Cc1ccc2c(c1)CN(CC[C@H]1CC[C@H](NC(=O)c3cc4cccc(F)c4[nH]3)CC1)CC2 | 0.016 | -1.79 | 4.5 | 8.35 | 62 |  |  |  |  |  | 
N#Cc1ccc2c(c1)CN(CC[C@H]1CC[C@H](NC(=O)c3cc4cc(F)ccc4[nH]3)CC1)CC2 | 0.016 | -1.8 | 6.8 | 8.17 | 63 |  |  |  |  |  | 
N#Cc1ccc2c(c1)CN(CC[C@H]1CC[C@H](NC(=O)c3cc4ccccn4n3)CC1)CC2 | 0.03 | -1.52 | 165 | 6.78 | 33 |  |  |  |  |  | 
COc1ccc2[nH]c(C(=O)N[C@H]3CC[C@H](CCN4CCc5ccc(C#N)cc5C4)CC3)cc2c1 |  |  | 2 | 8.7 |  |  |  |  |  |  | 
N#Cc1ccc2c(c1)CN(CC[C@H]1CC[C@H](NC(=O)c3cc4cccnc4[nH]3)CC1)CC2 | 0.038 | -1.42 |  | 7.63 | 26 |  |  |  |  |  | 
COc1cccc2cc(C(=O)N[C@H]3CC[C@H](CCN4CCc5ccc(C#N)cc5C4)CC3)[nH]c12 |  |  | 51 | 7.29 |  |  |  |  |  |  | 

Second part, the compound after the results:

Activity [1] | log(activity) [1] | Kb [2] [nM] | pKb [2] | fold change (FC) [3] | Activity [4] | log(activity) [4] | fold change (FC) [5] | Activity [6] | log(activity) [6] | fold change (FC) [7] | Compound
0.032 | -1.5 | 47 | 7.33 | 32 |  |  |  |  |  |  | N#Cc1ccc2c(c1)CN(CC[C@H]1CC[C@H](NC(=O)c3cc4c(F)cccc4[nH]3)CC1)CC2
 |  | 0.148 | 9.83 |  | 0.16 | -0.8 | 6 | 0.048 | -1.32 | 21 | N#Cc1ccc2c(c1)CN(CC[C@H]1CC[C@H](NC(=O)c3c[nH]c4cccnc34)CC1)CC2
0.00055 | -3.26 | 2.7 | 8.57 | 1800 |  |  |  |  |  |  | N#Cc1ccc2c(c1)CN(CC[C@H]1CC[C@H](NC(=O)c3cc4ccncc4[nH]3)CC1)CC2
0.032 | -1.5 | 34 | 7.47 | 32 |  |  |  |  |  |  | N#Cc1ccc2c(c1)CN(CC[C@H]1CC[C@H](NC(=O)c3c[nH]c4ncccc34)CC1)CC2
0.065 | -1.19 | 219 | 6.66 | 15 |  |  |  |  |  |  | N#Cc1ccc2c(c1)CN(CC[C@H]1CC[C@H](NC(=O)c3cc4ccc(F)cc4[nH]3)CC1)CC2
 |  | 63 | 7.2 |  |  |  |  |  |  |  | N#Cc1ccc2c(c1)CN(CC[C@H]1CC[C@H](NC(=O)c3c[nH]c4ccccc34)CC1)CC2
 |  | 40 | 7.39 |  |  |  |  |  |  |  | N#Cc1ccc2c(c1)CN(CC[C@H]1CC[C@H](NC(=O)c3cnn4ccccc34)CC1)CC2
0.3 | -0.52 | 617 | 6.21 | 3 |  |  |  |  |  |  | COc1cccc2[nH]c(C(=O)N[C@H]3CC[C@H](CCN4CCc5ccc(C#N)cc5C4)CC3)cc12
0.0048 | -2.31 | 24 | 7.62 | 210 |  |  |  |  |  |  | N#Cc1ccc2c(c1)CN(CC[C@H]1CC[C@H](NC(=O)c3cnc4ccccn34)CC1)CC2
0.0036 | -2.44 | 10 | 8 | 275 |  |  |  |  |  |  | N#Cc1ccc2c(c1)CN(CC[C@H]1CC[C@H](NC(=O)c3c[nH]c4cnccc34)CC1)CC2
